# Compound activity (PubChem BioAssay)
# LYPLA2 inh = counter-screen for PME1 inhibitors: inhibitors of human LYPLA2 | inhibition, % at 5.9 µM | recombinant LYPLA2, FP-Rh probe fluorescence polarization | 320,000 tested, 0.38% active | O95372;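 active = inhibition above the screen-wide mean plus 3 SD, limit set per campaign, cut at about 26% in these data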;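 also: 0% = LYPLA2 with DMSO and 100% = wells lacking LYPLA2 enzyme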
# Target sequence (O95372 whole entry, looked up): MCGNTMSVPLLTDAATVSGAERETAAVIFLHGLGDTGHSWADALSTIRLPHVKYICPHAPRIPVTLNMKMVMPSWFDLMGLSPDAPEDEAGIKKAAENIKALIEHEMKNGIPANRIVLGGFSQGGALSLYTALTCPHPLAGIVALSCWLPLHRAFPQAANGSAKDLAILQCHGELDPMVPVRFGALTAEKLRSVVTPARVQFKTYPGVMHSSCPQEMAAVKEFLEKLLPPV
# Fam108B counter = blocks mouse Fam108B hydrolase in RBBP9 counter-screen | inhibition, % at 9.51 µM | 300,000 tested, 0.33% active | recombinant Fam108B, FP-Rh probe fluorescence polarization;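 active = inhibition above the screen mean inhibition plus 3 SD, computed separately per campaign, cut at about 18% in these data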;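 also: inhibitors lower polarization as less probe binds the enzyme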
# RBBP9 inhibitor = inhibitors of human serine hydrolase RBBP9; recombinant RBBP9, FP-Rh probe fluorescence polarization; O75884; AID 1515; 220,000 tested, 0.2% active; inhibition, % at 7.94 µM;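 active = inhibition above the campaign mean of all tested compounds plus 3 SD, cut at about 14% in these data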;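 also: plate controls were DMSO wells with RBBP9 for no effect and wells lacking RBBP9 protein for full effect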
# Target sequence (O75884 whole entry, looked up): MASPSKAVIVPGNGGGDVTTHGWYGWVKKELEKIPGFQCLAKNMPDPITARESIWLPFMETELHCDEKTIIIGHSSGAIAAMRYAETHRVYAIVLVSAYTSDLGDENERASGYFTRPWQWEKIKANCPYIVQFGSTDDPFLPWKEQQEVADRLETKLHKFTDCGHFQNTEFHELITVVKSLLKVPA
#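 Test system – recombinant human RBBP9 · Input – RBBP9 2.5 µM in dispensing solution, pre-mixing · Medium – Tris buffer pH 8.0, NaCl, Pluronic · Schedule – preincubation 30 min plus labeling 45 min at 25 °C · Measured by – fluorescence polarization · Measure – % inhibition · Controls – DMSO and no-protein wells · Replicates – one well per compound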
# PAD4 inh = PAD4 (human) enzyme inhibition; Q9UM07; recombinant PAD4, RCA probe fluorescence polarization; inhibition, % at 6.36 µM; 330,000 tested, 0.41% active;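 active = percent inhibition above a cutoff equal to the mean of all tested compounds plus 3 SD, cut at about 15% in these data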;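 also: 0% = PAD4 with RCA probe and DMSO and 100% = probe without PAD4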
# LYPLA1 inh = LYPLA1 (human) inhibition in PME1 counter-screen. inhibition, % at 5.9 µM. O75608. 320,000 tested, 0.16% active. AID 2174. recombinant LYPLA1, FP-Rh probe fluorescence polarization;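 active = inhibition above the mean of all tested compounds plus 3 SD, set per campaign, cut at about 14% in these data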;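 also: inhibitors block serine hydrolase probe labeling of LYPLA1 so polarization falls; 0% = enzyme with DMSO and 100% = wells lacking LYPLA1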
# Target sequence (O75608 whole entry, looked up): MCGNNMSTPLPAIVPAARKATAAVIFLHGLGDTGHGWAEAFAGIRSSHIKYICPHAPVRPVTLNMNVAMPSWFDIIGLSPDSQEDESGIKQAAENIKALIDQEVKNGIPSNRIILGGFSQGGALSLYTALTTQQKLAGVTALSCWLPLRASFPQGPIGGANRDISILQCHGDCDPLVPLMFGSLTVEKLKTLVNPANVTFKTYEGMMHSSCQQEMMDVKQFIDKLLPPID
# PME-1 primary = PME-1 (human) inhibition; AID 2130; recombinant PME-1, FP-Rh probe fluorescence polarization; inhibition, % at 5.9 µM; 320,000 tested, 0.53% active; Q9Y570;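 active = inhibition above the campaign mean of all compounds plus 3 SD, cut at about 26% in these data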;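 also: competitive labeling of PME-1 active site by serine hydrolase directed probe; 0% = PME-1 with DMSO and 100% = wells lacking PME-1 enzyme; inhibitors block probe labeling so polarization falls and inhibition rises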
# Fam108b inh conf = Fam108b (mouse) hydrolase inhibition, confirmation assay; 930 tested, 44% active; shares compounds with Fam108B counter; inhibition, % at 9.51 µM; recombinant Fam108b, FP-Rh probe fluorescence polarization;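 active = inhibition above a limit from the primary screen, the mean over all compounds plus 3 SD, cut at about 19% in these data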;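 also: 0% = median of active Fam108b wells and 100% = catalytically dead S170A mutant; inhibitors free the probe so polarization falls as inhibition rises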
# Fam108b inh = mouse ABHD17B inhibition | AID 588649 | 260 tested, 44% active | inhibition, % at 20 µM | shares compounds with Fam108B counter | recombinant Fam108b, gel-based ABPP, fluorophosphonate probe; in the data active = inhibition above about 40%
# LYPLA1 confirm = counter-screen for PME1 inhibitors: confirmation of human LYPLA1 inhibitors; shares compounds with LYPLA1 inh; recombinant LYPLA1, FP-Rh probe fluorescence polarization; inhibition, % at 5.9 µM; 480 tested, 69% active; AID 2233;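 active = mean inhibition across replicates above the hit cutoff set in the primary screen, cut at about 15% in these data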;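 also: loss of FP-Rh probe labeling of LYPLA1 seen as lower polarization; 0% = LYPLA1 with DMSO and 100% = wells lacking LYPLA1 enzyme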
# LYPLA2 conf = LYPLA2 (human) inhibition, confirmation counter-screen; shares compounds with LYPLA2 inh; recombinant LYPLA2, FP-Rh probe fluorescence polarization; inhibition, % at 5.9 µM; 1,100 tested, 72% active; AID 2232;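 active = mean inhibition across replicates above the hit cutoff set in the primary screen, cut at about 26% in these data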;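 also: blocked labeling of the enzyme by serine hydrolase FP-Rh probe lowers polarization; 0% = enzyme with DMSO and 100% = wells lacking LYPLA2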
# PAD4 confirm = PAD4 (human) inhibition, confirmed | shares compounds with PAD4 inh | recombinant PAD4, RCA probe fluorescence polarization | inhibition, % at 6.36 µM | 1,200 tested, 28% active | AID 488796;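 active = mean inhibition across replicates above the hit cutoff set by the earlier primary screen, cut at about 15% in these data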;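 also: inhibitors block active-site labeling by the probe so polarization falls; 0% = PAD4 with probe and DMSO and 100% = probe without PAD4 enzyme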
# The depositor's hits bear a star; · = no result shown. Shown are actives, neighbours in structure and some others; about 1.3% of the full set was active somewhere.
SMILES,LYPLA2 inh,Fam108B counter,RBBP9 inhibitor,PAD4 inh,LYPLA1 inh,PME-1 primary,Fam108b inh conf,PAD4 confirm,others
COCc1cc(C)nc(SCC(=O)Nc2ccc(C)c(C)c2)c1C#N,9,2,-5,5,9,2,·,·,
Oc1c(Br)cc(Br)cc1CNc1cccc2cccnc12,14,36*,·,18*,-1,25,14,-2,
Cc1ccc(S(=O)(=O)/N=C2\C=C(Nc3cccc(C(=O)O)c3)C(=O)c3ccccc32)c(C)c1,4,35*,·,66*,-4,23,49*,50*,Fam108b inh=15
CC(C)=CCC1=C(OCC(=O)O)C(=O)c2ccccc2C1=O,8,23*,1,28*,2,21,12,-1,
Cc1[nH][nH]c(=O)c1C(c1ccc(-c2ccc(C(=O)O)cc2)o1)c1c(C)[nH][nH]c1=O,·,·,0,·,·,·,·,·,
C(=C\c1ccccc1)/CN1CCN(c2ncnc3c2oc2ccccc23)CC1,35*,-2,-1,1,15*,0,·,·,LYPLA1 confirm=23*;LYPLA2 conf=32*
O=C(O)COc1ccccc1/C=N/NC(=O)CSc1nnc(SCc2ccc(Cl)cc2)s1,-4,-5,1,6,-1,11,·,·,
CC(=O)Nc1ccc2sccc2c1,7,-3,-2,-1,3,3,·,·,
C=Cc1c(C)c2cc3[nH]c(cc4nc(cc5nc(cc1[nH]2)C(C)=C5CCC(=O)O)C(CCC(=O)O)=C4C)c(C)c3C=C,17,46*,·,24*,14,-4,44*,3,Fam108b inh=0
Cc1cccn2cc(CCNC(=O)Cc3cccs3)nc12,-2,0,-5,1,-1,1,·,·,
CCCCn1c(NC(=O)c2ccccc2Cl)c(C#N)c2nc3ccccc3nc21,58*,38*,-10,72*,45*,27*,54*,29*,Fam108b inh=10;LYPLA1 confirm=62*;LYPLA2 conf=0
O=C(OCC(=O)c1ccc(Cl)s1)c1cnccn1,0,0,·,-5,-4,-7,·,·,
N#CCCN(CCC#N)C(=O)C1c2ccccc2Oc2ccccc21,76*,67*,·,101*,76*,84*,3,7,LYPLA1 confirm=3;LYPLA2 conf=3
CC(C)CCN(C(=O)c1cc(=O)[nH]c2ccccc12)c1c(N)n(Cc2ccccc2)c(=O)[nH]c1=O,-4,·,·,1,0,2,·,·,
CN1C(=O)NC(c2ccccc2[N+](=O)[O-])C2=C1CCCC2=O (configuration not stated),94*,68*,·,102*,73*,84*,24*,62*,LYPLA1 confirm=28*;LYPLA2 conf=74*
Cc1ccc(CN2CCN(/N=C\c3cccc([N+](=O)[O-])c3)CC2)cc1,28*,0,3,-3,17*,-5,·,·,LYPLA1 confirm=19*;LYPLA2 conf=35*
O=C(CC(=O)c1cccc([N+](=O)[O-])c1)Nc1ccccc1Cl,-1,3,-3,-1,-1,3,·,·,
O=C(O)CCNc1cc(N2CCN(C(=O)c3ccco3)CC2)c2noc3c2c1C(=O)c1ccccc1-3,0,38*,·,21*,3,-9,11,-46,
COc1ccc(C2=C(Nc3ccc(C)cc3)c3ccccc3C2=O)cc1,6,-1,-7,-4,3,0,·,·,
CC(=O)c1ccc(OCc2cc(C(=O)N(C)CCOc3ccc(C)cc3)no2)cc1,26*,1,·,5,20*,1,·,·,LYPLA1 confirm=23*;LYPLA2 conf=9
CC(=O)c1ccc(COC(=O)c2cc3ccccc3oc2=O)cc1,1,2,·,-3,-2,9,·,·,
OCCC1CN(Cc2cc3c(cc2Cl)OCO3)CCN1C1CCCC1 (configuration not stated),-3,-4,2,-9,2,-5,·,·,
CCCSc1nnc(NC(=O)c2sc3nc(-c4cccs4)ccc3c2N)s1,7,22*,-8,5,-8,42*,-107,·,
C1CCN(c2nc3nonc3nc2N2CCCCC2)CC1,8,3,-9,-1,5,1,·,·,
COC(=O)c1c(Cl)c2n3ccccc3c(C)c(-c3ccccc3)c-2c1C(=O)OC,20,19*,-3,16*,16*,16,10,6,LYPLA1 confirm=4
SMILES,LYPLA2 inh,Fam108B counter,RBBP9 inhibitor,PAD4 inh,LYPLA1 inh,PME-1 primary,Fam108b inh conf,PAD4 confirm,others
O=C1C=C(Nc2ccccc2C(=O)O)c2ccccc2C1=O,5,21*,-1,18*,1,4,36*,61*,Fam108b inh=0
Oc1c(Br)cc(C=Nc2ccc3nc(-c4ccccc4)[nH]c3c2)c(O)c1Br,-21,33*,10,37*,-23,35*,10,10,
Nc1c(N2CCCC2)cc(Cl)c2nonc12,72*,54*,-2,7,72*,31*,42*,·,Fam108b inh=0;LYPLA1 confirm=0;LYPLA2 conf=-1
O=C1C=C(N2CCOCC2)c2ccccc2C1=O,68*,58*,·,60*,43*,28*,66*,66*,Fam108b inh=20;LYPLA1 confirm=50*;LYPLA2 conf=79*
CCCc1nc2c(=O)n(C)c(=O)nc-2n(C)n1,·,·,0,·,·,·,·,·,
CCOC(=O)CON1C(=O)C(=O)N(OCC(=O)OCC)C2CCCCC21 (configuration not stated),9,0,-5,3,5,-1,·,·,
COc1cccc2c1C(=O)c1c(O)c3c(c(O)c1C2=O)C[C@@](O)(C(=O)CO)C[C@@H]3O[C@H]1C[C@H](N)[C@H](O)[C@H](C)O1,43*,32*,10,58*,59*,48*,34*,68*,Fam108b inh=65*;LYPLA1 confirm=52*;LYPLA2 conf=27*
Cc1cc(C)c(NC(=O)CSc2nnc(CNC(=O)c3ccco3)o2)c(C)c1,-2,-1,·,-1,-1,10,·,·,
COc1ccc(NC(=O)C(CC(=O)O)Cc2ccc(C)cc2)cc1 (configuration not stated),-3,2,2,2,1,-7,·,·,
